According to paper PMC4899092 (Bioorganic & medicinal chemistry letters, 2016):
pIC50: −log10 of the molar value.

Legend:
Pim3 = Pim3 (Homo sapiens, UniProt Q86V86); experiment: KINOMEscan primary screen binding; details: 10 μM; lower numbers indicate stronger hits
Outline: (§1)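 Test compound profiled as a single-concentration primary binding screen across a panel of 100 kinases by the KINOMEscan service, at 10 μM. Binding interactions were reported as % Ctrl, with lower values indicating stronger hits. A selectivity score, S(35), was also calculated across the panel.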

CSNK1D = CSNK1D (Homo sapiens, UniProt P48730); experiment: KINOMEscan primary screen binding; details: 10 μM; lower numbers indicate stronger hits
Outline: as §1

Pim1 = Pim1 (Homo sapiens, UniProt P11309); experiment: KINOMEscan primary screen binding; details: 10 μM; lower numbers indicate stronger hits
Outline: as §1

panel of 100 kinases = experiment: KINOMEscan selectivity over kinase panel; assay type: binding; details: KINOMEscan panel of 100 kinases, 10 μM
DU-145 cells = experiment: Growth inhibition of DU-145 prostate cancer cells; assay type: cell-based; details: read-out: IC50, growth inhibition of DU-145 cells; human prostate cancer cell line DU-145

Sequence of CSNK1D (P48730 whole entry): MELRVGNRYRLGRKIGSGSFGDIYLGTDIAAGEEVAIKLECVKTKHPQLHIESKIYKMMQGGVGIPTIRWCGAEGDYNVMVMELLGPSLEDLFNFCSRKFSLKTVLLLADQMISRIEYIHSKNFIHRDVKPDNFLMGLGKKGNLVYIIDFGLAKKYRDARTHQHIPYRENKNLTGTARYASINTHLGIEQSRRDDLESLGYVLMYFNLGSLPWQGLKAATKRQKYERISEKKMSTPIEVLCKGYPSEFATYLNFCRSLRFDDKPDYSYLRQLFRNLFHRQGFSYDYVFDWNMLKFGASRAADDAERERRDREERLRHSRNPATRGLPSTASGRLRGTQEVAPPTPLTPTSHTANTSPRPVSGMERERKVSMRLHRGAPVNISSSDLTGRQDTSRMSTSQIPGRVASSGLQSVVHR
Sequence of Pim1 (P11309 whole entry): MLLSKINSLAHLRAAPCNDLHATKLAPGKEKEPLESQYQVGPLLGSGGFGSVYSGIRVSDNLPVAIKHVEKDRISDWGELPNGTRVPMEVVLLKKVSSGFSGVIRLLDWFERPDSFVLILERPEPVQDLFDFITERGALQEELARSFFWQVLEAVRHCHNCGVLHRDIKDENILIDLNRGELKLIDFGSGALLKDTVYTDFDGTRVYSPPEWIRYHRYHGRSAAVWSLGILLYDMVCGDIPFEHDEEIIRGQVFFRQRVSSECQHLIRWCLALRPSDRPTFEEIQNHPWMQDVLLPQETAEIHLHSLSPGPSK

% Ctrl Pim3 (Pim3) [% control] | % Ctrl CSNK1D (CSNK1D) [% control] | % Ctrl Pim1 (Pim1) [% control] | selectivity score S(35) (panel of 100 kinases) | pIC50 (DU-145 cells) | SMILES
36 | 30 | 34 | 0.022 |  | O=C1C2=C(C(=O)c3c(O)ccc(O)c31)[C@@H](O)[C@@H](O)[C@@H](O)C2 [Compound 4]
 |  |  |  | 5.49 | CC(C)C(C)OC1CC(=O)CC2C(=O)c3c(O)ccc(O)c3C(=O)C12 (stereo not drawn) [Compound 7]
 |  |  |  | 5.69 | CC(C)(C)OC1CC(O)CC2C(=O)c3c(O)ccc(O)c3C(=O)C12 (stereo not drawn) [Compound 9]
